Assay results: the EternaBench riboswitch data

Tested on: MS2 coat protein
Assay: apparent Kd, MS2 coat protein; higher = weaker binding; RNA-MaP array; FMN 200 µM where present
Procedure, shortened: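 Stalled E. coli RNA polymerase produced the designs on Illumina sequencing-chip clusters. SNAP-549-labelled MS2 coat protein was added from 0.7 or 1.5 nM, doubling to 3 µM, without and then with constant ligand, in 100 mM Tris-HCl pH 7.5, 80 mM KCl, 4 mM MgCl2, BSA, DTT, yeast tRNA and Tween-20. The apparent Kd is the median of filtered per-cluster fits of green signal normalised to red-channel RNA signal and control-cluster median Fmax.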

[1] = designed as: OFF switch for flavin mononucleotide, no ligand
[2] = ligand present: flavin mononucleotide, designed as: OFF switch for flavin mononucleotide
[3] = designed as: ON switch for flavin mononucleotide, no ligand
[4] = ligand present: flavin mononucleotide, designed as: ON switch for flavin mononucleotide

Sequence | apparent Kd [1] [nM] | apparent Kd [2] [nM] | apparent Kd [3] [nM] | apparent Kd [4] [nM]
ACAUGAUCAGGAUAUACAUGAGGAUCACCCAUGUAUUUCAAAAAGGGACUUUCUUAAUGUAGAAGGGAUCUUGU | 14.7 | 33.8 |  | 
ACAUGAUCAGGAUAUACAUGAGGAUCACCCAUGUUUAUCAAAAAAAGGCUUUCAUCAUGUAGAAGGGAUCUUGU | 20.4 | 65.7 |  | 
ACAUGCAUAGCGAUAUGAUCGAGAGAUCAUGUCGCAAAAUUUAGAAGGACAUGAGGAUCACCCAUGUAGGAUAUGGGAGCAUGA |  |  | 43.8 | 12.9
ACAUUAAGUGCAGGAUAUGCCAACCUGGGUUCGGUAGAAGGGCACAUGAGGAUCACCCAUGUAGCGGUGGGUUGGGCCAAGGUU | 13.3 | 35.6 |  | 
ACAUUGCGAGGAUAUACAUGAGGAUCACCCAUGUGGUGGCAGAUACGGUAGGACUAGUGUAGAAGGUGUCAUGG | 490 | 397 |  | 
ACCAAUCACAUAGGAUAUAGAAUAUUAAAUUUUUACAUGAGGAUCACCCAUGUUUUAUUGGGAUACUAGAAGGAUGAGUAAUAA |  |  | 113 | 108
ACCAUAAACAUAGGAUAUAGAAUAAGAACUACUUACAUGAGGAUCACCCAUGUUAUAUUUGGGUACUAGAAGGAUGAGUGUUAA |  |  | 387 | 259
ACCAUUUACUAAUUGUCUAUACAUGAGGAUCACCCAUGUUAUGAGGAUAUCGUCGUGAAACACGACGAGAAGGCAUAGCAUUCG | 67.2 | 229 |  | 
ACCGGAGCAGGAUAUACAUGAGGAUCACCCAUGUGAGCCACACAGCUACUAUAUGCAAGUAGAAGGGCUCGGGU | 74.2 | 120 |  | 
ACCGUAUGAACAUGAGGAUCACCCAUGUAACCGAUAACGAAUGAGGAUAUCGAUAGCAAAGCUAUCGAGAAGGCAUGGGACGGU |  |  | 224 | 43.9
ACCUCACACGUCAGGAUAUGCCUGCGGAUAUGCGGGUAGAAGGGACAUGAGGAUCACCCAUGUCUUUCGUGAUU | 15.8 | 21.1 |  | 
ACCUCACAUGAGGAUCACCCAUGUUAGGAUAUCUCGAUGCUCCACGGGCGGUAGCAUCAGAGAAGGAACGUGCU | 23.9 | 21.5 |  | 
ACCUGGACCACAGGAUAUCCCAAUGUUUUACAGGGAGAAGGGUGAGAGUAUGACAUGAGGAUCACCCAUGUUGUCCAGGCGGAA |  |  | 442 | 191
ACCUUAAAAGUGAGGAUAUCUAGGGCCAAAUGGCCGGAGAAGGCACAUGAGGAUCACCCAUGUAACGCCAUGGA | 13.7 | 43.7 |  | 
ACCUUACUGGUCAGGAUAUACAGUCUUUGGUGGGUGUAGAAGGGACAUGAGGAUCACCCAUGUAGGUUGCAGCA | 175 | 153 |  | 
ACGAACCUAGGAUAUACAUGAGGAUCACCCAUGUACUACUAUCCAUGAAUGACCCUCGGUAGAAGGAGGAUCAA | 18.1 | 21.5 |  | 
ACGACGAAAGUCGAACGAUGUAGCAGAAGGACAUGAGGAUCACCCAUGUCAGCUGUGACCAAAAUGUAGGAUAUGCUACAUCGA | 71.1 | 90.8 |  | 
ACGACGAAAGUCGAACGAUGUAGCAGAAGGACAUGAGGAUCACCCAUGUCAGCUGUGACCUCAAAAUAGGAUAUGCUACAUCGA | 36.6 | 47.6 |  | 
ACGACGAAAGUCGAACGAUGUAGCAGAAGGACAUGAGGAUCACCCAUGUUAUCUGUAAUAGACAUGUAGGAUAUGCUACAUCGA | 7.89 | 41.5 |  | 
ACGCGUUGGGAGAAGGUACAUUAAAUUAGUUUAACAUGAGGAUCACCCAUGUAAGGAUAUCCCAUCGUGUAAUAUUAUACAGCA | 10.2 | 12.2 |  | 
ACGGCUGUCAGAGGAUAUGGUUACAUGAGGAUCACCCAUGUCAAGGGUCUAACUAAGUAUAACUACUAGAAGGCUGAUGGCCGA | 674 | 350 |  | 
ACGUCGAGCCAGAAGGCAACAUGAGGAUCACCCAUGUAGUCCGGCUCGUGUUGAGGAUAUGGCACCCACGCGGAAGGCGCAGGU | 5.54 | 7.19 |  | 
ACGUUAAUUCGAGGAUAUCGGUGAUAUAAUUUACGAGAAGGCGAUAAUUGUGAUAAACUUAUAGACAUGAGGAUCACCCAUGUA |  |  | 42.6 | 39.2
ACGUUUAAUACAGGAUAUGUUCUUAUACUAUAGAUUGGUUAUUACUUAAUUACAGAAGGGUAGAACAUGAGGAUCACCCAUGUA |  |  | 507 | 261
ACGUUUUUUGAGGAUAUGCGAUAUUUUUUUAUCGUAGAAGGCGAUACAUGAGGAUCACCCAUGUUUAUGGGCAU | 197 | 204 |  | 
ACUACAUGAGGAUCACCCAUGUGAAUAAUAAAAGUAACAAGCAGAAGGUGACCUCGUCUCCUGGUCAAGGAUAUGCAAGAAAGA |  |  | 267 | 33.7
ACUAGAUGAGGAUAUGCAUGUUUUCGUGUUCUUCUAGAUUAACAUGAGGAUCACCCAUGUAGAAGGCGUCAAUU | 41.5 | 132 |  | 
ACUAGAUGCGUGAAAUAACACAUGAGGAUCACCCAUGUGACACAGGAUAUAACCAGAUCAGAAAGUUAGAAGGGUGAGCACGCA |  |  | 39.2 | 21.2

Sequence | apparent Kd [1] [nM] | apparent Kd [2] [nM] | apparent Kd [3] [nM] | apparent Kd [4] [nM]
ACUAUACGAGGAUAUGCUGUCAAUACUAAGGAAUUAGUAUGACAUGAGGAUCACCCAUGUAGAAGGCGUAUACU | 27.8 | 14.7 |  | 
ACUGAAGUCACAGGAUAUCAUAUGCCGGCACAUUGAGAAGGGUGACUGGGCUACAUGAGGAUCACCCAUGUGCCGUCGUAACAA |  |  | 29.8 | 36.9
ACUGCAUAGGCAGGAUAUGCAAAAGCAGAUGCAAAGCAUUUGUAAAACACAUGAGGAUCACCCAUGUAGAAGGGCCUGUGCAGU | 21 | 20.7 |  | 
ACUGGUCGAGGAUAUACAUGAGGAUCACCCAUGUGGUUACGUGACGAUAGUCACGAAUGUAGAAGGCGACCAGU | 236 | 652 |  | 
ACUGUGCAUUAGAAGGGUGCGCGGCAAUCGCGCACAGGAUAUGAUGACAUGAGGAUCACCCAUGUCUGUGUCACCUGGGUGUCG | 13.3 | 83.8 |  | 
ACUGUUAAGACAGGAUAUCGAUUAUAACCUCUAAAACAUGAGGAUCACCCAUGUAGUCCGUAUUGCGAGAAGGGUCAUCUUAGA |  |  | 274 | 205
ACUUAUGAAGGAUAUACUGGCGACAUGCGCUCAACACGCGCACAUGAGGAUCACCCAUGUAGAAGGUCAAACAU | 27.5 | 45.5 |  | 
ACUUCACAUGAGGAUCACCCAUGUCAGGCCGGACUAGGAUAUUAUCAUGCAGCGUGACAGUGAGAAGGAGUUGGAU |  |  | 162 | 188
ACUUGCUUGCAGAAGGGUGACAUGAGGAUCACCCAUGUAGCGGGCCGGCGUAAAGUCAGCGCGCCACAGGAUAUGCAGGCCUCG |  |  | 25.2 | 58.5
ACUUUAUUUGAGAAGGUGAAGUGGAAACAUGAGGAUCACCCAUGUAUUAGGAAGCCUAAUUUUAUCAAGGAUAUCAAAUAAAGA |  |  | 7.93 | 8.04
AGAAAACAUGAGGAUCACCCAUGUCAGGAUAUCUCCAAGGCUUAACAUCCAGCCCUGCAGAGAAGGGACGGGUG | 87.9 | 225 |  | 
AGAAAAUAUGGGUAGGAUAUAUAAAGAGAAACAUGAGGAUCACCCAUGUAAAGACGAGAGUCAAAAUAGAAGGACUAAAGAAAGAA |  |  | 76 | 59.6
AGAAACUACGAGAAGGACAUAUGGUUCUUCAGUUACAUGAGGAUCACCCAUGUAGGAUAUCGUAGUUUCAGGAUCGUGAGAUCA | 7.33 | 21.7 |  | 
AGAAACUACGAGAAGGACAUGUGAACCUUCAACUACAUGAGGAUCACCCAUGUAGGAUAUCGUAGUUUCAGGAUCGUGAGAUCA | 5.93 | 6.44 |  | 
AGAAACUACGAGAAGGACAUGUGGUCCUUCAGAAACAUGAGGAUCACCCAUGUAGGAUAUCGUAGUUUCAGGAUCGUGAGAUCA | 54.4 | 20.8 |  | 
AGAAAGUGAGGAUAUACAUGAGGAUCACCCAUGUAGAACGAGAGUUAUAAAAAUGGAAGUAGAAGGCACAAAAG | 34.3 | 37.1 |  | 
AGAAAUUCAGGAUAUACAUGAGGAUCACCCAUGUUUGGCGGAGGCGCCGAGAUCCCACGUAGAAGGGAAAAGAC | 28 | 50.6 |  | 
AGAACAUGAGGAUCACCCAUGUUAAGGUCGGUAAAUAAGGGUGAGGAUAUGCUUAAAAUAAGGAAGCAGAAGGUGCUUGGUGCA |  |  | 183 | 195
AGAAGACAUGAGGAUCACCCAUGUGGGAUUAUGGGAGGAUAUACAAAGACGAGAGUCAGAGUAGAAGGCCUAGGAC |  |  | 65.6 | 26.7
AGAAUGGGCGAGAAGGGAGUACAUGAGGAUCACCCAUGUGGUUCAUGGUGCUCAGGAUAUCGAUAGACCAAGGAGCGUCUUUGG | 20.1 | 140 |  | 
AGACGGAGCUGAGGAUAUAACAUGAGGAUCACCCAUGUAAGUCUCCAGGAAACUGGAGACAAAUGUUAGAAGGCAGCUCCGUCA | 39.8 | 51.2 |  | 
AGACGGAGCUGAGGAUAUAUACAUGAGGAUCACCCAUGUAAGCUCCAGGAAACUGGAGCAAAUGUAUAGAAGGCAGCUCCGUCA | 28 | 45.9 |  | 
AGACUGAAGCAAGGAUAUUGUAAGGUUAUCGUACAAGAAGGUGCUGUUUAUGUCUCUUAACAUGAGGAUCACCCAUGUUUUAAA |  |  | 19.7 | 21.8
AGACUGAAUGUUAGGAUAUGGUUUCGGGUCUCGGACCAGAAGGAACAUGAGGAUCACCCAUGUGCCGUGGUUGU | 29 | 153 |  | 
AGACUGCGUAGAAUUAGCAGCCGACAGGAUAUGACAUGAGGAUCACCCAUGUGAACUACAAAGGAUCAGAAGGGUCACGACACA | 20.1 | 24.4 |  | 
AGAGAAUAGUCAGGAUAUGAGAAUAGAUAGAGCUCAGAAGGGACACAUGAGGAUCACCCAUGUGAAGUCUUGAGGCUGCGUGGA | 14.8 | 14.2 |  | 
AGAGAUGACGAAGGAUAUGGAUACAUGAGGAUCACCCAUGUUUAUUUAGUGAUUUUGUAUGAAUACCAGAAGGUCGAAUAAAAG | 125 | 342 |  | 
